The values below come from ChEMBL document CHEMBL4706480, “Pyridin-2(1H)one derivatives: A possible new class of therapeutics for mechanical allodynia” (Eur J Med Chem, 2020).

For experiment [1], the system named is Rattus norvegicus. Briefly: Anti-allodynic activity in complete freund's adjuvant-induced rat inflammatory pain model assessed as inflammatory mechanical allodynia pretreated at 100 uM intra-cisternally administerd 30 min before CFA injection. The experiment is classed as functional, organism-based. The gist of the method:
(§1)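 Rats briefly anesthetized (<2 min, 2% isoflurane by mask), given intracisternal 5 μL compound (100 μM) or vehicle (saline + 1% DMSO) 30 min before subcutaneous CFA (25 μL, 2.5 mg/kg) into right vibrissa pad. Static mechanical allodynia tested with 6-g von Frey filament on face every 15 or 30 min over 120 min; allodynic score 0–4 (Vos). n=4–6 rats.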

Experiment [2] deals with Protein kinase C gamma type (Homo sapiens) (UniProt P05129). Nature of the experiment: Inhibition of PKC-gamma (unknown origin) assessed as residual activity at 10 uM.
Experiment [3] concerns Rattus norvegicus. Briefly: Anti-allodynic activity in complete freund's adjuvant-induced rat inflammatory pain model assessed as inflammatory mechanical allodynia pretreated at 100 uM intra-cisternally administerd 30 min before CFA injection measured 120 min after CFA injection relative to control. It is filed as functional. The settings on record: 0.5 h. A digest of the protocol:
as §1

Experiment [4] relates to Rattus norvegicus. Briefly: Anti-allodynic activity in complete freund's adjuvant-induced rat inflammatory pain model assessed as inflammatory mechanical allodynia pretreated at 0.15 ug intra-cisternally administerd 30 min before CFA injection relative to control. The settings on record: dose 0.15 µg, 0.5 h. It is filed as functional. The gist of the method:
as §1

The subject of experiment [5] is Rattus norvegicus. Briefly: Anti-allodynic activity in complete freund's adjuvant-induced rat inflammatory pain model assessed as inflammatory mechanical allodynia pretreated at 0.17 ug intra-cisternally administerd 30 min before CFA injection relative to control. It is filed as functional. Conditions: dose 0.17 µg, 0.5 h. The gist of the method:
as §1

Experiment [6] concerns Rattus norvegicus. Nature of the experiment: Anti-allodynic activity in constriction injury-induced rat neuropathic mechanic allodynia model assessed as inflammatory mechanical allodynia at 0.17 ug intra-cisternally administered on day 14 after injury. It is filed as functional, organism-based. The settings on record: dose 0.17 µg, in the assay text read “static mechanical allodynia” for “inflammatory mechanical allodynia”. A digest of the protocol: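 Neuropathic model: infraorbital nerve chronic constriction (two loose 4/0 chromic catgut ligatures 1 mm apart, chloral hydrate 400 mg/kg i.p. anesthesia). On day 14, once stable allodynia present, intracisternal 5 μL compound (100 μM) or vehicle (saline + 1% DMSO) under brief isoflurane. Face stimulated with 6-g von Frey filament; allodynic score 0–4; n=5/group; mean ± s.e.m.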

The target in experiment [7] is Mitogen-activated protein kinase 14 (Homo sapiens) (UniProt Q16539). Nature of the experiment: Inhibition of p38alpha MAPK (unknown origin) assessed as residual activity at 10 uM.

The source made the active and inactive calls. The calls are words filed in the database; no cut-off is given here.

A word on the inhibition in vivo: it is the percentage by which the read-out fell short of the control.

Sequence of Mitogen-activated protein kinase 14 (Homo sapiens) (Q16539 whole entry): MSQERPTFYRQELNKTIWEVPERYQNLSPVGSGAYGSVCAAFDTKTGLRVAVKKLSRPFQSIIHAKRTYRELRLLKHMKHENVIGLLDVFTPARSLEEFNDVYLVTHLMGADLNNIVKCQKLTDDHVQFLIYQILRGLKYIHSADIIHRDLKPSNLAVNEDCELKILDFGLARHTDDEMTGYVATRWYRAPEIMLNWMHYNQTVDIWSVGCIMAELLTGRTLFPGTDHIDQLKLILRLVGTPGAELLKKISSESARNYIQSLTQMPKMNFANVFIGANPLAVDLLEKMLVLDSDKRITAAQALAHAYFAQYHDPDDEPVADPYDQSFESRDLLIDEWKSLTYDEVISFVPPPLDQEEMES

As to `O=c1[nH]cc(Nc2ccccc2)cc1-c1ccc(F)cc1`, the inhibition result in the experiment on Rattus norvegicus [1] was “Active”. In experiment [2], the Activity is greater than 85%.
On to `O=c1[nH]cc(Nc2ccccc2)cc1-c1cncnc1`, for which the inhibition entry in the experiment with Rattus norvegicus [1] was “Active”. Also, the Activity in experiment [2] was greater than 85%.
With `O=c1[nH]cc(Nc2ccccc2)cc1-c1ccc(O)cc1`, the inhibition result with Rattus norvegicus [1] was “Active”.
For `NC(=O)c1ccc(-c2cc(Nc3ccccc3)c[nH]c2=O)cc1`, the inhibition entry in the experiment on Rattus norvegicus [1] is “Active”.
Turning to `O=c1[nH]cc(Nc2ccccc2)cc1-c1ccnc2ccccc12`, the inhibition result in the experiment with Rattus norvegicus [1] is “Active”.
The same measure, in the same setting: with `O=c1[nH]cc(Nc2ccccc2)cc1-c1ccccc1[N+](=O)[O-]` the entry was “Active”.
Consider `O=c1[nH]cc(Nc2ccccc2)cc1-c1ccncc1`, for which the inhibition result in the experiment with Rattus norvegicus [1] was “Active”. Besides, the inhibition in vivo at 100 µM with Rattus norvegicus [3] was 90%. Besides, the Activity in experiment [2] is greater than 85%.
As for `O=c1[nH]cc(Nc2ccccc2)cc1-c1c[nH]c2ccccc12`, the Activity in experiment [2] is greater than 85%.
Take `CCOC(=O)c1ccccc1-c1cc(Nc2ccccc2)c[nH]c1=O`: the inhibition entry with Rattus norvegicus [1] is “Active”.
For `O=c1[nH]cc(Nc2ccccc2)cc1-c1cccc2cccnc12`, in the experiment on Rattus norvegicus [1], the inhibition entry was “Active”. The Activity in experiment [2] is greater than 85%.
Consider `COC(=O)c1ccc(-c2cc(Nc3ccccc3)c[nH]c2=O)cc1`, for which the inhibition result with Rattus norvegicus [1] was “Active”.
With `O=c1[nH]cc(Nc2ccccc2)cc1-c1cccc2cnccc12`, in experiment [2], the Activity was greater than 85%.
Consider `O=c1[nH]cc(Nc2ccccc2)cc1-c1cccc2[nH]ccc12`, for which the inhibition result in the experiment on Rattus norvegicus [1] is “Active”. Also, the “inhibition (INH)” value with Rattus norvegicus [4] amounted to 98%.
For the compound `NC(=O)c1ccccc1-c1cc(Nc2ccccc2)c[nH]c1=O`, the inhibition entry in the experiment on Rattus norvegicus [1] was “Active”.
Consider `O=c1[nH]cc(Nc2ccccc2)cc1-c1ccc(OC(F)(F)F)cc1`, for which the inhibition entry in the experiment on Rattus norvegicus [1] was “Active”.
As for `O=c1[nH]cc(Nc2ccccc2)cc1-c1cccc(Cl)c1`, the inhibition result with Rattus norvegicus [1] was “Active”.
For `O=c1[nH]cc(Nc2ccccc2)cc1-c1ccccc1Br`, the inhibition result in the experiment on Rattus norvegicus [1] and in the experiment with Rattus norvegicus [6] was “Active” each time. Also, the “inhibition (INH)” value in the experiment with Rattus norvegicus [5] came out at 99%. In experiment [7], the Activity worked out at 19%.
In the case of `O=c1[nH]cc(Nc2ccccc2)cc1-c1ccccc1Cl`, the inhibition result with Rattus norvegicus [1] was “Active”.
Consider `O=c1[nH]cc(Nc2ccccc2)cc1-c1ccc(C(F)(F)F)cc1`, for which the inhibition entry in the experiment on Rattus norvegicus [1] is “Active”.
Take `O=c1[nH]cc(Nc2ccccc2)cc1-c1ccccc1`: the inhibition entry with Rattus norvegicus [1] was “Active”. Also, in experiment [2], the Activity is greater than 85%.
With `O=c1[nH]cc(Nc2ccccc2)cc1-c1ccc(F)cc1F`, in the experiment with Rattus norvegicus [1], the inhibition entry is “Active”.
Consider `CC(=O)c1cccc(-c2cc(Nc3ccccc3)c[nH]c2=O)c1`, for which the inhibition result with Rattus norvegicus [1] is “Active”.
For `Cc1ccc(-c2cc(Nc3ccccc3)c[nH]c2=O)cc1`, in the experiment with Rattus norvegicus [1], the inhibition entry is “Active”.
